In brackets after ≈: the same amount, converted by molar mass.
Legend:
[1] = (§1) Growth inhibition of human HeLa cells by MTT assay; format: cell-based; conditions: HeLa cells
In short: (§2)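 Human cancer cell lines were exposed in vitro to a range of compound concentrations. Viability was read by MTT colorimetric assay, and GI50 and GI90 were derived from the concentration series.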

[2] = test system: HeLa; experiment: as §1; format: cell-based; conditions: hela; in short: as §2
[3] = test system: A549; experiment: (§3) Growth inhibition of human A549 cells by MTT assay; format: cell-based; conditions: a549; in short: as §2
[4] = as §3; format: cell-based; conditions: A549 cells; in short: as §2
[5] = test system: PANC-1; experiment: (§4) Growth inhibition of human PANC1 cells by MTT assay; format: cell-based; conditions: panc-1; in short: as §2
[6] = as §4; format: cell-based, PANC-1; conditions: PANC-1 cells; in short: as §2
[7] = test system: Mycobacterium tuberculosis; experiment: Antitubercular activity against dormant stage of Mycobacterium tuberculosis H37Ra ATCC 25177 by two fold dilution technique; format: functional
In short: (§5)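 MIC against dormant-stage bacilli, read out by XTT reduction menadione assay (XRMA), with rifampicin MIC determined the same way as reference.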

[8] = test system: Mycobacterium tuberculosis; experiment: Antitubercular activity against dormant stage of Mycobacterium tuberculosis H37Ra ATCC 25177 after 12 days by XRMA; format: functional, organism-based; conditions: H37Ra ATCC 25177, 288 h; in short: as §5
[9] = test system: THP-1; experiment: Cytotoxicity against human THP1 cells at 30 ug/ml; format: cell-based
[10] = test system: THP-1; experiment: Cytotoxicity against human THP1 cells at 10 ug/ml; format: cell-based
[11] = test system: Mycobacterium tuberculosis; experiment: Antitubercular activity against dormant stage of Mycobacterium tuberculosis H37Ra ATCC 25177 infected in human THP1 cells by nitrate reductase assay; format: functional, organism-based; conditions: for MIC90: H37Ra ATCC 25177; for IC50: H37Ra ATCC 25177, THP-1
[12] = test system: Mycobacterium tuberculosis; experiment: Antitubercular activity against dormant stage of Mycobacterium tuberculosis H37Ra ATCC 25177 assessed as growth inhibition at 30 ug/ml after 12 days by XRMA relative to control; format: functional; conditions: H37Ra ATCC 25177, 288 h
[13] = test system: Mycobacterium tuberculosis; experiment: Antitubercular activity against dormant stage of Mycobacterium tuberculosis H37Ra ATCC 25177 assessed as growth inhibition at 3 ug/ml after 12 days by XRMA relative to control; format: functional; conditions: H37Ra ATCC 25177, 288 h
[14] = test system: Mycobacterium tuberculosis; experiment: Antitubercular activity against dormant stage of Mycobacterium tuberculosis H37Ra ATCC 25177 assessed as growth inhibition at 10 ug/ml after 12 days by XRMA relative to control; format: functional; conditions: H37Ra ATCC 25177, 288 h
[15] = test system: THP-1; experiment: Cytotoxicity against human THP1 cells at 3 ug/ml; format: cell-based
[16] = Growth inhibition of human THP1 cells; format: cell-based; conditions: THP-1 cells

Structure (SMILES) | GI50 [1] [µg/mL] | GI90 [2] [µg/mL] | GI90 [3] [µg/mL] | GI50 [4] [µg/mL] | GI90 [5] [µg/mL] | GI50 [6] [µg/mL] | MIC90 [7] | IC50 [8] | Activity [9] [%] | Activity [10] [%] | MIC90 [11] | IC50 [11] | inhibition at 30 µg/mL [12] [%] | inhibition at 3 µg/mL [13] [%] | inhibition at 10 µg/mL [14] [%] | Activity [15] [%] | GI50 [16] [µg/mL]
CO[C@H]1/C=C/O[C@@]2(C)Oc3c(C)c(O)c4c(O)c(c(/C=N/N5CCN(C)CC5)c(O)c4c3C2=O)NC(=O)/C(C)=C\C=C\[C@H](C)[C@H](O)[C@@H](C)[C@@H](O)[C@@H](C)[C@H](OC(C)=O)[C@@H]1C [RIFAMPIN] | > 100 | > 100 | > 100 | > 100 | > 100 | > 100 | 0.91 µM | – | – | – | – | – | – | – | – | – | –
Cc1nc(C)c(-c2nn(-c3ccc(F)cc3)cc2/C=C/C(=O)c2cc(Cl)c(C)cc2O)s1 | 34.9 (≈ 74.5 µM) | 87.29 (≈ 187 µM) | > 250 | > 250 | > 250 | > 250 | 49.7 µM | 2440 nM | 17.45 | 13.26 | 7.56 µM | 1920 nM | 92.7 | 3.95 | 16.3 | 10.73 | –
Cc1nc(C)c(-c2nn(-c3ccc(F)cc3)cc2C2CC(c3c(O)cc(C)c(Cl)c3C)=NN2)s1 (centres undefined) | 25.2 (≈ 50.8 µM) | 46.87 (≈ 94.5 µM) | 88.98 (≈ 179 µM) | 43.4 (≈ 87.4 µM) | 77.64 (≈ 157 µM) | 41.6 (≈ 83.9 µM) | 5.04 µM | 80 nM | 18.32 | 15.45 | 1.23 µM | 440 nM | 93.7 | 91 | 95.4 | 9.52 | > 30
Cc1nc(C)c(-c2nn(-c3ccc(F)cc3)cc2/C=C/C(=O)c2cc(Br)ccc2O)s1 | 4.88 (≈ 9.79 µM) | 44.94 (≈ 90.2 µM) | > 250 | > 250 | > 250 | > 250 | > 30 µg/mL | > 30 µg/mL | 24.98 | 21.42 | > 30 µg/mL | > 30 µg/mL | 27.5 | 23.5 | 9 | 20.41 | –
Cc1ccc2oc(-c3cn(-c4ccc(F)cc4)nc3-c3sc(C)nc3C)cc(=O)c2c1 | > 250 | > 250 | > 250 | > 250 | > 250 | > 250 | 5.89 µM | 1070 nM | 4.94 | 2.34 | 1.23 µM | 160 nM | 92.2 | 47.8 | 88.6 | 0.8 | > 30
Cc1nc(C)c(-c2nn(-c3ccc(F)cc3)cc2/C=C/C(=O)c2c(O)cc(C)c(Cl)c2C)s1 | 59.3 (≈ 123 µM) | 128.28 (≈ 266 µM) | 84.31 (≈ 175 µM) | 33.5 (≈ 69.4 µM) | 97.41 (≈ 202 µM) | 35.2 (≈ 73.1 µM) | > 30 µg/mL | > 30000 nM | 41.43 | 18.42 | > 30 µg/mL | > 30 µg/mL | 10.1 | 3.39 | 9.47 | 13.12 | –
Cc1nc(C)c(-c2nn(-c3ccc(F)cc3)cc2C2CC(c3cc(Br)ccc3O)=NN2)s1 (centres undefined) | 21.6 (≈ 42.2 µM) | 43.11 (≈ 84.1 µM) | 154.68 (≈ 302 µM) | 81.4 (≈ 159 µM) | 115.65 (≈ 226 µM) | 76.4 (≈ 149 µM) | 5.79 µM | 310 nM | 19.51 | 14.69 | 2.95 µM | 410 nM | 88.2 | 42.5 | 75.5 | 13.91 | > 30
Cc1nc(C)c(-c2nn(-c3ccc(F)cc3)cc2C2CC(c3cc(Cl)c(C)cc3O)=NN2)s1 (centres undefined) | > 250 | > 250 | > 250 | 146 (≈ 302 µM) | > 250 | 127 (≈ 264 µM) | 9.65 µM | 520 nM | 17.93 | 10.66 | 8.59 µM | 1620 nM | 95.6 | 38.8 | 43.5 | 9.1 | > 30
CC(=O)O[C@H]1C(=O)[C@@]2(C)[C@H]([C@H](OC(=O)c3ccccc3)[C@]3(O)C[C@H](OC(=O)[C@H](O)[C@@H](NC(=O)c4ccccc4)c4ccccc4)C(C)=C1C3(C)C)[C@]1(OC(C)=O)CO[C@@H]1C[C@@H]2O [PACLITAXEL] | – | 0.075 (≈ 0.0878 µM) | 0.0706 (≈ 0.0827 µM) | – | 5.715 (≈ 6.69 µM) | – | – | – | – | – | – | – | – | – | – | – | –
Cc1nc(C)c(-c2nn(-c3ccc(F)cc3)cc2C2CC(c3cc(Cl)ccc3O)=NN2)s1 (centres undefined) | > 250 | > 250 | > 250 | > 250 | > 250 | > 250 | 2.48 µM | 60 nM | 17.04 | 11.51 | 1.5 µM | 360 nM | 97.2 | 41.6 | 79.7 | 7.09 | > 30
Cc1ccc(O)c(C2=NNC(c3cn(-c4ccc(F)cc4)nc3-c3sc(C)nc3C)C2)c1 (centres undefined) | > 250 | > 250 | > 250 | > 250 | > 250 | > 250 | 46.4 µM | 4310 nM | 24.05 | 10.7 | 33.4 µM | 11900 nM | 36.7 | 24.8 | 39.7 | 5.94 | –
Cc1nc(C)c(-c2nn(-c3ccc(F)cc3)cc2-c2cc(=O)c3cc(Cl)c(C)cc3o2)s1 | 16.7 (≈ 35.8 µM) | 53.48 (≈ 115 µM) | > 250 | > 250 | > 250 | > 250 | 3.69 µM | 1670 nM | 24.65 | 16.62 | 2.94 µM | 670 nM | 93.7 | 53.5 | 23.2 | 12.82 | > 30
Cc1nc(C)c(-c2nn(-c3ccc(F)cc3)cc2/C=C/C(=O)c2cc(Cl)cc(Cl)c2O)s1 | > 250 | > 250 | > 250 | > 250 | > 250 | > 250 | > 30 µg/mL | > 30 µg/mL | 49.76 | 17.69 | > 30 µg/mL | > 30 µg/mL | 30.5 | 20.4 | 26.8 | 15.71 | –
Cc1ccc(O)c(C(=O)/C=C/c2cn(-c3ccc(F)cc3)nc2-c2sc(C)nc2C)c1 | 29.9 (≈ 68.9 µM) | 77.32 (≈ 178 µM) | 136.87 (≈ 316 µM) | 47.8 (≈ 110 µM) | 114.87 (≈ 265 µM) | 52.4 (≈ 121 µM) | 32.7 µM | 5560 nM | 24.3 | 15.3 | 17.1 µM | 2860 nM | 96 | 34.7 | 61.7 | 14.14 | –
Cc1nc(C)c(-c2nn(-c3ccc(F)cc3)cc2/C=C/C(=O)c2cc(Cl)ccc2O)s1 | > 250 | > 250 | > 250 | > 250 | > 250 | > 250 | > 30 µg/mL | > 30 µg/mL | 36.55 | 34.74 | > 30 µg/mL | > 30 µg/mL | 3.39 | 2.66 | 5.49 | 16.49 | –

Source: ChEMBL document CHEMBL4392833, “Thiazolyl-pyrazole derivatives as potential antimycobacterial agents” (Bioorg Med Chem Lett, 2019)
